Measured values from ChEMBL document CHEMBL5325511, “Discovery of N-(4-(Aminomethyl)phenyl)-5-methylpyrimidin-2-amine Derivatives as Potent and Selective JAK2 Inhibitors” (ACS Med Chem Lett, 2023).

Assays:
[1] = molecular target: Tyrosine-protein kinase JAK2 (Homo sapiens, UniProt O60674, V617F); experiment: Inhibition of JAK2 V617F mutant in human SET2 cells; type: cell-based
In short: (§1)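 Cell proliferation assay. IC50 is the concentration that inhibits proliferation by 50%, taken from dose–response curves. Mean ± SEM of at least three independent experiments.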

[2] = molecular target: Tyrosine-protein kinase JAK2 (Mus musculus, UniProt Q62120, V617F); experiment: Inhibition of JAK2 V617F mutant in mouse BaF3 cells; type: cell-based; in short: as §1
[3] = molecular target: T1, Receptor-type tyrosine-protein kinase FLT3 (Homo sapiens, UniProt P36888); experiment: Inhibition of FLT3 in human MOLM-13 cells; type: cell-based; in short: as §1
T1 sequence (P36888 whole entry): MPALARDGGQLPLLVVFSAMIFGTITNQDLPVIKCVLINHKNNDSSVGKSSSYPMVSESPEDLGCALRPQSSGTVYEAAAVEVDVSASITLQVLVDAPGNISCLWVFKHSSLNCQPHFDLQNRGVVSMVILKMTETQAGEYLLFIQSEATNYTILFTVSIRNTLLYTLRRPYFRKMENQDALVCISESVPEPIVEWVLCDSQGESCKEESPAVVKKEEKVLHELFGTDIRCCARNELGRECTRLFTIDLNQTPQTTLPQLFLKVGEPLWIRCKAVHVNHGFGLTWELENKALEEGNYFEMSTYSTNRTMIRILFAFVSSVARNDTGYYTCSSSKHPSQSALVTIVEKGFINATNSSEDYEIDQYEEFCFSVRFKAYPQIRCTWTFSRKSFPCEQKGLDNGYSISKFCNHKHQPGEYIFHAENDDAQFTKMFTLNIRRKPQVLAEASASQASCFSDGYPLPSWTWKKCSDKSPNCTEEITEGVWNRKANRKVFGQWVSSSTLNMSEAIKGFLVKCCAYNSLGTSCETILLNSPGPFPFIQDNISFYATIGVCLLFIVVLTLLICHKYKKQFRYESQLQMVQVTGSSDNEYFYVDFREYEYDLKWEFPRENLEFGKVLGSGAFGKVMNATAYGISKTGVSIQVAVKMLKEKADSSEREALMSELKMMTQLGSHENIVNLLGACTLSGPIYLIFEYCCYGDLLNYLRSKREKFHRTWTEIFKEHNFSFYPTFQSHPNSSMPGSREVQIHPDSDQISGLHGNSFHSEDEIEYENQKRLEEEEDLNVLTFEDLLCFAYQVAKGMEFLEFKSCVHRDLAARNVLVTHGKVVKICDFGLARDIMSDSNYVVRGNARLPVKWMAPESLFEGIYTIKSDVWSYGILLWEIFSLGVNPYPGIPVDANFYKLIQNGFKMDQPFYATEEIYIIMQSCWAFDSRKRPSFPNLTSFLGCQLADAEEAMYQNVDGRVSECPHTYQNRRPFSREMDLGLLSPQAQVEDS

[4] = Metabolic stability in human liver microsomes assessed as half life; type: ADME, Microsome
[5] = molecular target: Tyrosine-protein kinase JAK1 (Homo sapiens, UniProt P23458); experiment: Inhibition of JAK1 (unknown origin) in presence of Mg/ATP mixture by [gamma p33]-ATP based radiometric assay
In short: (§2)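 IC50 values determined by Eurofins Discovery.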

[6] = molecular target: T2, Tyrosine-protein kinase JAK2 (Homo sapiens, UniProt O60674); experiment: Inhibition of JAK2 (unknown origin) in presence of Mg/ATP mixture by [gamma p33]-ATP based radiometric assay; in short: as §2
[7] = molecular target: T3, Tyrosine-protein kinase JAK3 (Homo sapiens, UniProt P52333); experiment: Inhibition of JAK3 (unknown origin) in presence of Mg/ATP mixture by [gamma p33]-ATP based radiometric assay
T3 sequence (P52333 whole entry): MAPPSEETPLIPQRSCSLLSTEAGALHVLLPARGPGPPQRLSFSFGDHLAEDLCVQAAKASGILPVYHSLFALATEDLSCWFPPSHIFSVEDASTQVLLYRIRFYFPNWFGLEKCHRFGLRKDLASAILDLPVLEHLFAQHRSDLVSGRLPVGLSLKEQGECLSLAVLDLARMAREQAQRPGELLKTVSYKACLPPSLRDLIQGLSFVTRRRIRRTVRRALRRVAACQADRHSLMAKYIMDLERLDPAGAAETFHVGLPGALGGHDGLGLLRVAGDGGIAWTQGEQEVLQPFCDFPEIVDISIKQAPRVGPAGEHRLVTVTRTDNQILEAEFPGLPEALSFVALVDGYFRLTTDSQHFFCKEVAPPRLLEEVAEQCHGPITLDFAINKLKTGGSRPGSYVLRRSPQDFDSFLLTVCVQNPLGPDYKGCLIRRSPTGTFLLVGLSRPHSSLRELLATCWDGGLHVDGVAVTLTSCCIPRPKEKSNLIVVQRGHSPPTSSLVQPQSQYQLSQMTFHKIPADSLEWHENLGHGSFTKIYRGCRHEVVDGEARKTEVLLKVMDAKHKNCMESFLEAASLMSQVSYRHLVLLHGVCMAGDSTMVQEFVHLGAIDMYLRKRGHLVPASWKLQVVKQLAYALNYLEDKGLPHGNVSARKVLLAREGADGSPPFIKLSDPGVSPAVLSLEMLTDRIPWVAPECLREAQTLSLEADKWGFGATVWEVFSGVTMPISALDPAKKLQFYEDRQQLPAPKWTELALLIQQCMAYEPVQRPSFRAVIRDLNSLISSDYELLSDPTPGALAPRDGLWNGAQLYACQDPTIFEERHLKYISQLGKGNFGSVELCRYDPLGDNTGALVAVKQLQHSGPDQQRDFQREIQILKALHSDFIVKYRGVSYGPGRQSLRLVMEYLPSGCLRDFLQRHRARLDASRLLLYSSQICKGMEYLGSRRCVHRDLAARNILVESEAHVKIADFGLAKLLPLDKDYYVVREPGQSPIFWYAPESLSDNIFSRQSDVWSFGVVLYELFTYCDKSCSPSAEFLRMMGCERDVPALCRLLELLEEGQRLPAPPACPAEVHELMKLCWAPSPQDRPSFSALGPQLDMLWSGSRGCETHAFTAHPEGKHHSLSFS

[8] = molecular target: Non-receptor tyrosine-protein kinase TYK2 (Homo sapiens, UniProt P29597); experiment: Inhibition of TYK2 (unknown origin) in presence of Mg/ATP mixture by [gamma p33]-ATP based radiometric assay
[9] = molecular target: T1, Receptor-type tyrosine-protein kinase FLT3; experiment: Inhibition of FLT3 (unknown origin) in presence of Mg/ATP mixture by [gamma p33]-ATP based radiometric assay; in short: as §2
[10] = Cmax in Sprague-Dawley rat at 5 mg/kg, po measured upto 24 hrs by LC-MS/MS analysis; type: ADME, organism-based; parameters: dose 5 mg/kg, time < 24 hrs, route po; settings: in vivo, 24 h
In short: (§3)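 Sprague–Dawley rats, n = 5, dosed at 5 mg/kg as a solution in 2% ethanol and 1% Tween 80, pH 5.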

[11] = Tmax in Sprague-Dawley rat at 5 mg/kg, po measured upto 24 hrs by LC-MS/MS analysis; type: ADME, organism-based; settings: in vivo, po, 5 mg/kg, 24 h
In short: (§4)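 Sprague–Dawley rats, n = 5 per group, dosed at 5 mg/kg as a solution in 2% ethanol and 1% Tween 80, pH 5.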

[12] = Half life in Sprague-Dawley rat at 5 mg/kg, po measured upto 24 hrs by LC-MS/MS analysis; type: ADME, organism-based; settings: in vivo, po, 5 mg/kg, 24 h; in short: as §3
[13] = Clearance in Sprague-Dawley rat at 5 mg/kg, po measured upto 24 hrs by LC-MS/MS analysis; type: ADME, organism-based; settings: in vivo; in short: as §3
[14] = AUC(0 to t) in Sprague-Dawley rat at 5 mg/kg, po measured upto 24 hrs by LC-MS/MS analysis; type: ADME, organism-based; parameters: time < 24 hrs, dose 5 mg/kg, route po; settings: in vivo; in short: as §3
[15] = Oral bioavailability in Sprague-Dawley rat at 5 mg/kg measured upto 24 hrs by LC-MS/MS analysis; type: ADME, organism-based; settings: in vivo; in short: as §4
[16] = Selectivity ratio of IC50 for JAK3 (unknown origin) to IC50 for JAK2 (unknown origin)
[17] = Selectivity ratio of IC50 for TYK2 (unknown origin) to IC50 for JAK2 (unknown origin)
[18] = Selectivity ratio of IC50 for FLT3 (unknown origin) to IC50 for JAK2 (unknown origin)
[19] = molecular target: T2, Tyrosine-protein kinase JAK2; experiment: Inhibition of human JAK2 JH1 expressed in baculovirus infected Sf9 cells assessed as residual activity at 100 nM relative to control

T2 sequence (O60674 whole entry): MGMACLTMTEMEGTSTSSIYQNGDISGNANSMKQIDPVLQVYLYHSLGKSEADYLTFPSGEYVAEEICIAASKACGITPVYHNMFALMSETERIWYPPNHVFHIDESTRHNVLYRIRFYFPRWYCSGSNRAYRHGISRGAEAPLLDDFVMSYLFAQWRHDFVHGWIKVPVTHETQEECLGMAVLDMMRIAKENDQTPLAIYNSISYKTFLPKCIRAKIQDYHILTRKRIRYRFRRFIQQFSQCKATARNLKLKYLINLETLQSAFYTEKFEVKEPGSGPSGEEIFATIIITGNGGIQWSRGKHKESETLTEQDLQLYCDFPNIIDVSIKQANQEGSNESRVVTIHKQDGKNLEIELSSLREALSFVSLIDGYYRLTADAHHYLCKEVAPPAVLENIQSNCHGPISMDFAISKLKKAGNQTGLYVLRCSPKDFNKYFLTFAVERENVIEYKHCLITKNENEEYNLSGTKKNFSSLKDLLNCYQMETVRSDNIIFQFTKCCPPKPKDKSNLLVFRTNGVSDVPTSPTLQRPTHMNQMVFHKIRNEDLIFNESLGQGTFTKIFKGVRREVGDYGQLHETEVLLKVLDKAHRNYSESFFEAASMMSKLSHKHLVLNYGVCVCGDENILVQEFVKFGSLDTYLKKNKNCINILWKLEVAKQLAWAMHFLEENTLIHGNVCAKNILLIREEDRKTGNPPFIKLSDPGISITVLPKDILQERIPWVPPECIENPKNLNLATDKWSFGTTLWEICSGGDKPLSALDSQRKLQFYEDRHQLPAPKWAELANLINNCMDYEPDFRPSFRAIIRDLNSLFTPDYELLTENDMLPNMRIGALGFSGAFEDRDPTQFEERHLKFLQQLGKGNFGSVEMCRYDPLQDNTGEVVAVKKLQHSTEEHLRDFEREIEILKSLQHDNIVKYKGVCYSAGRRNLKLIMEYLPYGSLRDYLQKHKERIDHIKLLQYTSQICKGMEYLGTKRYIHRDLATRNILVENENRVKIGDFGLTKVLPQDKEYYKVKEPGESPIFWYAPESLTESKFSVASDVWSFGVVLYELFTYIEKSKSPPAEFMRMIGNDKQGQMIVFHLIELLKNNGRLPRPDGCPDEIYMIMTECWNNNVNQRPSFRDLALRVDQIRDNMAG
Tyrosine-protein kinase JAK2 (Homo sapiens, UniProt O60674, V617F), sequence (O60674 whole entry V617F): as the sequence (O60674 whole entry) above, with V617F counted along it
Non-receptor tyrosine-protein kinase TYK2, sequence (P29597 whole entry): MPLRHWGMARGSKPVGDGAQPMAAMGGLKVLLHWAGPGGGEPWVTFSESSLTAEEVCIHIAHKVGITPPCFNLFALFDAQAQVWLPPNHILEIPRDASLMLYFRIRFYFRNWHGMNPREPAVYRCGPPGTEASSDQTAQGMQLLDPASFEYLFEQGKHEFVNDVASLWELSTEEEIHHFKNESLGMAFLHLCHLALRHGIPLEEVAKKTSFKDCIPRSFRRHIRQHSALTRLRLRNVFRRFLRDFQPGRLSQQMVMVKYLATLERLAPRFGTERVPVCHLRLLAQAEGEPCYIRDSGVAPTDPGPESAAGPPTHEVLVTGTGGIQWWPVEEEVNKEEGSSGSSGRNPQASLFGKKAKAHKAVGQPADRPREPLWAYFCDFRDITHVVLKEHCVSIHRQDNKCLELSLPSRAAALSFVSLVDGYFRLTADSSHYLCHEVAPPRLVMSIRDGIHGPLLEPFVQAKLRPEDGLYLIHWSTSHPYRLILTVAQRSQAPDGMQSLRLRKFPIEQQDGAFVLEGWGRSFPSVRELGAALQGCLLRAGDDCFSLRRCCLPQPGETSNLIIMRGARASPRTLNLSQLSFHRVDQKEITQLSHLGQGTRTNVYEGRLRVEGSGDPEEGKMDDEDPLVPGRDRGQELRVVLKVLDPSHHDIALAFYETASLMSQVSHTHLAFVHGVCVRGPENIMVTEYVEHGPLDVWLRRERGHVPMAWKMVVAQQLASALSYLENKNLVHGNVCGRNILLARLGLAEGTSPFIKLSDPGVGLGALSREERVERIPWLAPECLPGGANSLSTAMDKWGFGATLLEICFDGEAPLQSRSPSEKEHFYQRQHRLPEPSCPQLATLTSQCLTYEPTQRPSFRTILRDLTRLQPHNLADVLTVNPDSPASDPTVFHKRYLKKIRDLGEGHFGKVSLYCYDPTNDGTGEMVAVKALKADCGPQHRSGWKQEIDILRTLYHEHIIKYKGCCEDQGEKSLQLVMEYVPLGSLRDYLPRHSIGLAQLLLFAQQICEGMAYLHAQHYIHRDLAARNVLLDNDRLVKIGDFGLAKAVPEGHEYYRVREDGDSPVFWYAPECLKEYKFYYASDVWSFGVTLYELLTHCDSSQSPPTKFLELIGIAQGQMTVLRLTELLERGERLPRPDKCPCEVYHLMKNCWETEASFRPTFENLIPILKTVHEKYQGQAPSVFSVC
Tyrosine-protein kinase JAK1, sequence (P23458 whole entry): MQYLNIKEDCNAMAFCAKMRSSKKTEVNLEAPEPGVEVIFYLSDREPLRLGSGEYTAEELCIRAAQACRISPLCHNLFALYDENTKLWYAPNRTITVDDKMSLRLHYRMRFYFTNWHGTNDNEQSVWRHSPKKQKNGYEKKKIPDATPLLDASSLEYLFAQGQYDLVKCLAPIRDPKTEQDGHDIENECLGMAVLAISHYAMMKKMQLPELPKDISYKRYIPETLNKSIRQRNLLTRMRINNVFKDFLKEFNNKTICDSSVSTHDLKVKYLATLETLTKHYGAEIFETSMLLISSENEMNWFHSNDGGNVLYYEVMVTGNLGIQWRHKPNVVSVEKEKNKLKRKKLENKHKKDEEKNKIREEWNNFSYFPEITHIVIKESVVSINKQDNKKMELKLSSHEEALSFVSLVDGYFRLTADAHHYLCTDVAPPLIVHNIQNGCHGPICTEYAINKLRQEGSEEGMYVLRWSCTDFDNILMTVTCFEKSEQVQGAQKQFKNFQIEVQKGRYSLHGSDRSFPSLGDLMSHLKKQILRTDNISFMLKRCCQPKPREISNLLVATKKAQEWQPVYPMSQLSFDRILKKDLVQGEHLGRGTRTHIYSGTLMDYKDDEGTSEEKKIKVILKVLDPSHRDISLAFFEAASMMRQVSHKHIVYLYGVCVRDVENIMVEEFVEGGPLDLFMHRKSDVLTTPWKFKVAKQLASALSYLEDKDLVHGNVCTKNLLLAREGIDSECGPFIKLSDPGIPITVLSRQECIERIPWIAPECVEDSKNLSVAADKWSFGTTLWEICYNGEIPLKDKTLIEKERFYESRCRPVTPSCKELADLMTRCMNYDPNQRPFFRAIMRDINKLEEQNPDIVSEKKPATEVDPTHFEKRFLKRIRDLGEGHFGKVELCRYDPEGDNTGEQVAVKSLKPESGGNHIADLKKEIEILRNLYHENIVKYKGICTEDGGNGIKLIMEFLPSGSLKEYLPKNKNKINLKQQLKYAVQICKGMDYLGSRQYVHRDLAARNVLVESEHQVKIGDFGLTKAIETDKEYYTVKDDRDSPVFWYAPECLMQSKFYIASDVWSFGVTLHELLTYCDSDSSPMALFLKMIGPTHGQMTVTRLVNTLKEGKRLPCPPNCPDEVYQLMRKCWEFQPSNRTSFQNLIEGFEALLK
Tyrosine-protein kinase JAK2 (Mus musculus, UniProt Q62120, V617F), sequence (Q62120 as listed by the source V617F): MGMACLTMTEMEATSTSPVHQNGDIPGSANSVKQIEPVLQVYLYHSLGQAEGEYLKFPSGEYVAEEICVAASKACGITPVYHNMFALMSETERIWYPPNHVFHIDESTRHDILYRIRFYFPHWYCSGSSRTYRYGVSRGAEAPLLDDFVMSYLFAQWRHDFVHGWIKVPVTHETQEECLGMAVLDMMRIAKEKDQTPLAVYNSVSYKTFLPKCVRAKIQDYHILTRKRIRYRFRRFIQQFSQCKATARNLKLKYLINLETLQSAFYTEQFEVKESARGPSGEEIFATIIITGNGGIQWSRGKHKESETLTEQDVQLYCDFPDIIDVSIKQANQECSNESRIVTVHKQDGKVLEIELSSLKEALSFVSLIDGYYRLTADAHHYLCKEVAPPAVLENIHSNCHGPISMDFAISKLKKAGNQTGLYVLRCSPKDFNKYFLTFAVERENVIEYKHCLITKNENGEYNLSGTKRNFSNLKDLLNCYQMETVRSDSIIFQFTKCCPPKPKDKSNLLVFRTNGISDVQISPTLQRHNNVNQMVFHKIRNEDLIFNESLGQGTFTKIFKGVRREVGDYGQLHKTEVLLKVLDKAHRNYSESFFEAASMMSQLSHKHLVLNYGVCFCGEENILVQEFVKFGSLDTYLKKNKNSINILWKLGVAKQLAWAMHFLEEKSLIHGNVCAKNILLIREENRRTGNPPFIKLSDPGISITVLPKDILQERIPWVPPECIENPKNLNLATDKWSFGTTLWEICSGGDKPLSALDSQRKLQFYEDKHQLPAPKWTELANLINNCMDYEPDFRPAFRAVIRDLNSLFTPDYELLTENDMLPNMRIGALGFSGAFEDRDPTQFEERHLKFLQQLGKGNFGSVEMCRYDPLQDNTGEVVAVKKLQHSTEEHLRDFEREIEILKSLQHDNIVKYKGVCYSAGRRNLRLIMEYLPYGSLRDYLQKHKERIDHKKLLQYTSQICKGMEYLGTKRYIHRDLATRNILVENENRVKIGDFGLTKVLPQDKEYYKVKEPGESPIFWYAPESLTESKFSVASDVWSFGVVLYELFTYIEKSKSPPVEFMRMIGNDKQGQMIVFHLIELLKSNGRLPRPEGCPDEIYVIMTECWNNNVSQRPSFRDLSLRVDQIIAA

Cc1cnc(Nc2ccc(CNS(=O)(=O)C3CC3)cc2)nc1-c1cnn(C(C)C)c1
IC50 [1]: 109 nM
IC50 [2]: 53.3 nM
IC50 [3]: 1250 nM
half-life [4]: > 2 h
IC50 [5]: 178 nM
IC50 [6]: 5 nM
IC50 [7]: 265 nM
IC50 [8]: 204 nM
IC50 [9]: 297 nM
Cmax [10]: 89.3 ng/mL
Tmax [11]: 1.6 h
t1/2 [12]: 3.5 h
CL [13]: 355 mL/min/kg
AUCt [14]: 2011.6 ng·h/mL
bioavailability [15]: 40.5%
Ratio IC50 [16]: 53
Ratio IC50 [17]: 40.8
Ratio IC50 [18]: 59.4
Activity [19]: 1%
